In article PMC6636858 (European journal of medicinal chemistry, 2019):
Like-named read-outs stand apart in the source and are kept apart here. Blank lines part the entries; values can stand above or below the molecule they belong to. Peptide text beside a SMILES is read from it. * marks the point of attachment. AMC = Cc1cc(=O)oc2cc(N*)ccc12; Cbz = O=C(OCc1ccccc1)*

How the values were obtained:
[1] = target: T1, Cathepsin L (Cat L, human liver) (Homo sapiens, UniProt P07711); test: CatL inhibition constants / Km, fluorogenic substrate Z-Phe-Arg-AMC; type: biochemical
T1 sequence (P07711 114-288 limits assumed): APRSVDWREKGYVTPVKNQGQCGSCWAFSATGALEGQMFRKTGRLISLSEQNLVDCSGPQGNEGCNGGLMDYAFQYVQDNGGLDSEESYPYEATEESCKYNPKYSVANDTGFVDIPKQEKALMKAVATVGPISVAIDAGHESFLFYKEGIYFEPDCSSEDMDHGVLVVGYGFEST
T1 sequence (P07711 292-333 limits assumed): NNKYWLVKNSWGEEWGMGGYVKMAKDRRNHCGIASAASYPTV

[2] = target: T2, Cathepsin B (CatB, human liver) (Homo sapiens, UniProt P07858); test: CatB inhibition constants / Km, fluorogenic substrate Z-Arg-Arg-AMC; type: biochemical
human CatL = human CatL (Homo sapiens, UniProt P07711); test: SDS-PAGE autoradiography of adduct formation with purified CatL; type: biochemical; conditions: E-64 10 μM or N1 20 μM
Chain of human CatL (P07711 114-288 limits assumed): as the sequence (P07711 114-288 limits assumed) above
Chain of human CatL (P07711 292-333 limits assumed): as the sequence (P07711 292-333 limits assumed) above

HT-29 cells = test: SDS-PAGE autoradiography of intracellular adducts in cell lysate; type: cell-based, human; conditions: E-64 10 μM or N1 20 μM
Procedure, shortened: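 HT-29 cells (1 × 10^6/well) incubated 4 h at 37 °C with radioconjugate (20 μCi, 0.74 MBq, in 1 mL medium), ± E-64 (10 μM as added) or N1 (20 μM as added). Cells PBS-washed and given fresh medium. At chosen times, pooled from 3 wells, trypsinized and lysed in RIPA plus protease inhibitor (15 min on ice). Cleared lysate heated in SDS sample buffer (85 °C, 2 min) and run on 16% Tris-glycine gel (110 V, 90 min).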

human CatB = human CatB (Homo sapiens, UniProt P07858); test: SDS-PAGE autoradiography of adduct formation with purified CatB; type: biochemical; conditions: E-64 10 μM or N1 20 μM
[3] = target: T2, Cathepsin B (CatB, human liver); conditions: read-out: Michaelis-Menten constant (Km), reported value; cited from earlier work
[4] = target: T1, Cathepsin L (Cat L, human liver); conditions: read-out: Michaelis-Menten constant (Km), literature value; CatL; cited from earlier work

Molecule: 3-(((S)-1-(((S)-1-((2-azidoethyl)amino)-5-guanidino-1-oxopentan-2-yl)amino)-4-methyl-1-oxopentan-2-yl)carbamoyl)oxirane-2-carboxylic acid [1a]
- second order rate constant ki/Ki ([1]; CatL): 16000 ± 1300 M⁻¹ s⁻¹
- second order rate constant ki/Ki ([2]; CatB): 130000 ± 1900 M⁻¹ s⁻¹

Molecule: Cc1cc(=O)oc2cc(NC(=O)[C@H](CCCN=C(N)N)NC(=O)[C@H](CCCN=C(N)N)NC(=O)OCc3ccccc3)ccc12 [Z-Arg-Arg-AMC] (Cbz-Arg-Arg-{AMC})
- Km [3]: 390 ± 20 µM
- Km ([2]; read-out: Michaelis-Menten constant (Km), CatB substrate): 189 ± 2 µM

Molecule: Cc1cc(=O)oc2cc(NC(=O)C(CCCN=C(N)N)NC(=O)C(Cc3ccccc3)NC(=O)OCc3ccccc3)ccc12 (stereo not drawn) [Z-Phe-Arg-AMC] (Cbz-Phe-Arg-{AMC}; configuration not given here)
- Km ([1]; read-out: Michaelis-Menten constant (Km), CatL substrate): 36 ± 3 µM
- Km [4]: 21.5 ± 3.2 µM

Further lines, with some results ahead:

- inhibition of CatB ([2]; over the test concentration ranges): No inhibition
Molecule: CC(C)C[C@H](NC(=O)CCC(=O)O)C(=O)N[C@@H](CCCNC(=N)N)C(=O)NCCN=[N+]=[N-] [1b, 4-(((S)-1-(((S)-1-((2-azidoethyl)amino)-5-guanidino-1-oxopentan-2-yl)amino)-4-methyl-1-oxopentan-2-yl)amino)-4-oxobutanoic acid]

- effect of co-incubated agent on ^177Lu-NE1a adduct formation with CatL (human CatL): prevented adduct formation
- effect of co-incubated agent on ^177Lu-NE1a adduct formation with CatB (human CatB): prevented adduct formation
Molecule: CC(C)C[C@H](NC(=O)[C@H]1O[C@@H]1C(=O)O)C(=O)NCCCCN=C(N)N [E-64]
- effect of co-incubated agent on ^177Lu-NE1a intracellular adduct formation (HT-29 cells): unaffected
